Measured values as given in ChEMBL document CHEMBL3045438, “Synthesis and fungicidal evaluation of novel chalcone-based strobilurin analogues” (2007).
Converted amounts (≈) assume the structure as drawn.

Assays:
Format in all cases: functional
Botrytis cinerea = test: Antifungal activity against Botryotinia fuckeliana assessed as fungicidal activity at 200 mg/L (beneficial crop - cucumber)
Procedure, shortened: (§1)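 In vivo preventive test on cucumber as host plant.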

Podosphaera fuliginea [1] = test: Antifungal activity against Podosphaera fuliginea in cucumber plants under greenhouse conditions assessed as fungicidal activity by in vivo assay; procedure, shortened: as §1
Podosphaera fuliginea [2] = test: Antifungal activity against Podosphaera fuliginea assessed as fungicidal activity at 200 mg/L (beneficial crop - cucumber); procedure, shortened: as §1
[3] = system: Pseudoperonospora cubensis; test: Antifungal activity against Pseudoperonospora cubensis assessed as fungicidal activity at 200 mg/L (beneficial crop - cucumber); procedure, shortened: as §1
Rhizoctonia solani = test: Antifungal activity against Rhizoctonia solani assessed as fungicidal activity at 200 mg/L (beneficial crop - cucumber); procedure, shortened: as §1
[4] = system: Pseudoperonospora cubensis; test: Antifungal activity against Pseudoperonospora cubensis in cucumber plants under greenhouse conditions assessed as fungicidal activity by in vivo assay; procedure, shortened: as §1

Compound	inhibition at 200 µg/mL (Botrytis cinerea)	EC90 (Podosphaera fuliginea [1])	inhibition at 200 µg/mL (Podosphaera fuliginea [2])	inhibition at 200 µg/mL [3]	inhibition at 200 µg/mL (Rhizoctonia solani)	EC90 [4]
CO/C=C(/C(=O)OC)c1ccccc1COc1cccc(C(=O)/C=C/c2ccc(C)c(C)c2)c1	0%	139.47 µg/mL (≈ 305 µM)	92%	100%	0%	
CO/C=C(/C(=O)OC)c1ccccc1COc1cccc(C(=O)/C=C/c2ccccc2Cl)c1	0%		94%	98%	0%	118.52 µg/mL (≈ 256 µM)
CO/N=C(/C(=O)OC)c1ccccc1COc1ccccc1C [KRESOXIM-METHYL]		7.3 µg/mL (≈ 23.3 µM)	100%	100%		154.92 µg/mL (≈ 494 µM)
CO/C=C(/C(=O)OC)c1ccccc1COc1cccc(C(=O)/C=C/c2ccc(Cl)cc2)c1	0%		96%	100%	0%	
CO/C=C(/C(=O)OC)c1ccccc1COc1ccc(C(=O)/C=C/c2ccc(C(C)(C)C)cc2)cc1	0%		67%	22%	0%	
CO/C=C(/C(=O)OC)c1ccccc1COc1cccc(C(=O)/C=C/c2cccc(Br)c2)c1	0%		99%	99%	0%	113.64 µg/mL (≈ 224 µM)
CO/C=C(/C(=O)OC)c1ccccc1COc1cccc(C(=O)/C=C/c2ccccc2Br)c1	0%		59%	100%	31%	
CO/C=C(/C(=O)OC)c1ccccc1COc1cccc(C(=O)/C=C/c2cccs2)c1	24%		0%	0%	0%	
CO/C=C(/C(=O)OC)c1ccccc1COc1ccc(C(=O)/C=C/c2cccc(Br)c2)cc1	0%		0%	56%	0%	
CO/C=C(/C(=O)OC)c1ccccc1COc1cccc(C(=O)/C=C/c2cccc(Cl)c2)c1	0%		30%	33%	0%	
CO/C=C(/C(=O)OC)c1ccccc1COc1cccc(C(=O)/C=C/c2c(F)cccc2Cl)c1	0%		13%	97%	0%	
CCOc1ccc(/C=C/C(=O)c2cccc(OCc3ccccc3/C(=C\OC)C(=O)OC)c2)cc1	0%		0%	33%	0%	
CO/C=C(/C(=O)OC)c1ccccc1COc1ccc(C(=O)/C=C/c2cccc(C)c2)cc1	0%		0%	47%	0%	
CO/C=C(/C(=O)OC)c1ccccc1COc1ccc(Cl)cc1C(=O)/C=C/c1ccccc1	0%		0%	0%	0%	
CO/C=C(/C(=O)OC)c1ccccc1COc1ccc(C(=O)/C=C/c2ccc(C)cc2)cc1	0%		0%	75%	38%	
CO/C=C(/C(=O)OC)c1ccccc1COc1ccccc1C(=O)/C=C/c1cccc(Br)c1	0%		0%	78%	0%	
